Columns and labels:
Mus musculus [1] = experiment: Compound was tested for antagonism of pentylenetetrazole-induced convulsion in mice by oral administration.; format: functional
How it was run: (§1)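 Compounds given orally as an aqueous arabic gum suspension to groups of five mice; 60 min after dosing, pentylenetetrazole 125 mg/kg given subcutaneously. Animals observed 2 h for convulsion and death; dose protecting 50% (ED50) estimated graphically.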

Mus musculus [2] = experiment: Muscle relaxation activity using the rotarod performance test in mice by oral administration.; format: functional
How it was run: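 Groups of five mice dosed orally with compound suspended in aqueous arabic gum. At 60 min post-dose each mouse placed on a 3 cm diameter wooden rod turning at 5 rpm; falls within 2 min counted. ED50 estimated graphically.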

Mus musculus [3] = experiment: Antagonism of pentylenetetrazole-induced convulsion in mice by oral administration.; format: functional; how it was run: as §1
[4] = Acute toxicity expressed as LD50 in mice after oral administration.; format: organism-based; settings: mouse, in vivo
How it was run: (§2)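 Mice dosed orally as a suspension in aqueous arabic gum, groups of one to three animals; acute toxicity judged on day 7 after dosing. Values for the three reference benzodiazepines derived by the probit method.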

[5] = Acute toxicity of compound expressed as LD50 was measured in mice after oral administration.; format: organism-based; settings: mouse, in vivo; how it was run: as §2

Structure (SMILES) | ED50 (Mus musculus [1]) [mg/kg] | ED50 (Mus musculus [2]) [mg/kg] | ED50 (Mus musculus [3]) [mg/kg] | LD50 [4] [mg/kg] | LD50 [5] [mg/kg]
CN(C(=O)CNC(=O)CN)c1ccc([N+](=O)[O-])cc1C(=O)c1ccccc1Cl | 0.32 | 10 |  |  | 
CCCCCC(=O)NCC(=O)N(C)c1ccc(Cl)cc1C(=O)c1ccccc1Cl |  | 90 | 1.9 | > 1000 | 
CCCCCCCCCCCCCCCC(=O)NCC(=O)N(C)c1ccc(Cl)cc1C(=O)c1ccccc1Cl |  | > 100 | > 100 |  | > 1000
NCC(=O)NCC(=O)Nc1ccc([N+](=O)[O-])cc1C(=O)c1ccccc1Cl |  | 63.9 | 2.64 |  | 750
CC(NC(=O)CN)C(=O)N(C)c1ccc(Cl)cc1C(=O)c1ccccc1Cl (stereo not given) |  | 8.5 | 0.47 | 750 | 
CCCC(=O)NCC(=O)N(C)c1ccc(Cl)cc1C(=O)c1ccccc1Cl |  | 55.2 | 0.98 | > 1000 | 
CN(C(=O)CNC(=O)c1ccccc1)c1ccc(Cl)cc1C(=O)c1ccccc1 |  | > 100 | 7.6 | > 1000 | 
CN(C(=O)CNC(=O)c1ccccc1)c1ccc(Cl)cc1C(=O)c1ccccc1Cl |  | > 100 | 2.9 | > 1000 | 
CNCC(=O)NCC(=O)N(C)c1ccc(Cl)cc1C(=O)c1ccccc1Cl | 1.55 |  |  | > 1000 | 
CN(C(=O)CNC(=O)CN1CCC(O)(c2ccc(Cl)cc2)CC1)c1ccc(Cl)cc1C(=O)c1ccccc1Cl |  | > 100 | 27 | > 1000 | 
CC(=O)NCC(=O)N(C)c1ccc(Cl)cc1C(=O)c1ccccc1Cl |  | 58 | 2.3 | > 1000 | 
CCCCCCC(=O)NCC(=O)N(C)c1ccc(Cl)cc1C(=O)c1ccccc1Cl |  | 70 | 1.9 | > 1000 | 
CN(C)CC(=O)NCC(=O)N(C)c1ccc(Cl)cc1C(=O)c1ccccc1Cl |  | 26 | 2.6 | > 1000 | 
NCC(=O)NCC(=O)Nc1ccc([N+](=O)[O-])cc1C(=O)c1ccccc1 |  | 24.8 | 4.82 | > 1000 | 
CN(C(=O)CNC(=O)CN1CCN(c2ccccc2)CC1)c1ccc(Cl)cc1C(=O)c1ccccc1Cl |  | > 100 | 75 | > 1000 | 
CC(C)NCC(=O)NCC(=O)N(C)c1ccc(Cl)cc1C(=O)c1ccccc1Cl |  | 13 | 1 | 750 | 

Structure (SMILES) | ED50 (Mus musculus [1]) [mg/kg] | ED50 (Mus musculus [2]) [mg/kg] | ED50 (Mus musculus [3]) [mg/kg] | LD50 [4] [mg/kg] | LD50 [5] [mg/kg]
CN1CCN(CC(=O)NCC(=O)N(C)c2ccc(Cl)cc2C(=O)c2ccccc2Cl)CC1 |  | > 100 | 59 | > 1000 | 
CN(C(=O)CNC(=O)CN1CCOCC1)c1ccc(Cl)cc1C(=O)c1ccccc1Cl |  | > 100 | 14 | > 1000 | 
CC(C)C(=O)NCC(=O)N(C)c1ccc(Cl)cc1C(=O)c1ccccc1Cl |  | > 100 | 6 | > 1000 | 
CN(C(=O)CNC(=O)Cc1ccccc1)c1ccc(Cl)cc1C(=O)c1ccccc1Cl |  | > 100 | 35 | > 1000 | 
NC(C(=O)NCC(=O)Nc1ccc(Cl)cc1C(=O)c1ccccc1)c1ccccc1 (stereo not given) |  | > 100 | 28 | > 1000 | 
CCCCC(=O)NCC(=O)N(C)c1ccc(Cl)cc1C(=O)c1ccccc1Cl |  | 90 | 1.3 | > 1000 | 
CC(=O)NCC(=O)Nc1ccc(Cl)cc1C(=O)c1ccccc1Cl |  | > 100 | > 100 | > 1000 | 
CN(C(=O)CNC(=O)CNCCc1ccccc1)c1ccc(Cl)cc1C(=O)c1ccccc1Cl |  | 86 | 1.6 | > 1000 | 
CN(C(=O)CNC(=O)CN)c1ccc([N+](=O)[O-])cc1C(=O)c1ccccc1 | 0.28 | 2.94 |  |  | 
CN(C(=O)CNC(=O)CN1CCCCC1)c1ccc(Cl)cc1C(=O)c1ccccc1Cl |  | > 100 | 7.5 | > 1000 | 
CCN(CC)CC(=O)NCC(=O)N(C)c1ccc(Cl)cc1C(=O)c1ccccc1Cl |  | 34 | 2.2 | > 1000 | 
CCC(=O)NCC(=O)N(C)c1ccc(Cl)cc1C(=O)c1ccccc1Cl |  | 36 | 1.4 | > 1000 | 
CC(=O)NCC(=O)Nc1ccc(Cl)cc1C(=O)c1ccccc1 |  | > 100 | 37 | > 1000 | 
CNC1=Nc2ccc(Cl)cc2C(c2ccccc2)=[N+]([O-])C1 [CHLORDIAZEPOXIDE] |  |  |  | 1080 | 
CN(C(=O)CNC(=O)CN)c1ccc(Cl)cc1C(=O)c1ccccc1Cl [LORZAFONE ANHYDROUS] |  | 27.7 | 0.58 | > 1000 | 
O=C1CN=C(c2ccccc2)c2cc([N+](=O)[O-])ccc2N1 [NITRAZEPAM] |  | 4.25 | 0.23 |  | 

— ChEMBL document CHEMBL1121711, “Novel peptidoaminobenzophenones, terminal N-substituted peptidoaminobenzophenones, and N-(acylglycyl)aminobenzophenones as open-ring derivatives of benzodiazepines” (J Med Chem, 1981)
